A short description of data set [1]: Antiplatelet activity in human platelet rich plasma assessed as inhibition of ADP-induced aggregation preincubated for 1 min before 5-HT and ADP challenge measured after 3 mins by turbidimetry.
Data set [2] addresses T1, 5-hydroxytryptamine receptor 2A (Homo sapiens, UniProt P28223). Nature of the data set: Displacement of [125I]DOI from human recombinant 5HT2A receptor expressed in HEK293 cells by scintillation counting. Type of data set: cell-based. In short, it runs like this:
(§1)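 Crude plasma membranes from HEK293 cells stably expressing the human receptor (5–25 μg protein), in 20 mM HEPES pH 7.4 with 10 mM MgCl2. Incubated with 0.5 nM [125I]DOI and test compound (1 pM–10 μM) for 1 h at room temperature; nonspecific binding defined with 10 μM cold DOI. Filtered, washed with ice-cold Tris buffer and scintillation counted in triplicate.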

A short description of data set [3]: Total clearance in Sprague-Dawley rat at 2 mg/kg, iv after 24 hrs by HPLC/MS/MS analysis. The class given is ADME, organism-based. The arrangement: dose 2 mg/kg, route intravenous. The settings on record: in vivo. A digest of the protocol: (§2)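 Male rats fasted overnight before oral dosing; 10 mg/kg po and 2 mg/kg iv in 80% PEG400/20% phosphate buffered saline. Jugular vein blood was sampled at 0.25–21 h over 24 h, and heparin plasma was assayed by HPLC/MS/MS (MRM, positive electrospray, internal standard; LLOQ 1 ng/mL, ULOQ 2000 ng/mL). %F is taken relative to the 2 mg/kg iv dose. Mean of n = 3 animals.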

The nature of data set [4]: Half life in Sprague-Dawley rat at 10 mg/kg, po by HPLC/MS/MS analysis. Type of data set: ADME, organism-based. Also on record: dose 10 mg/kg, route oral. The settings on record: in vivo. A digest of the protocol:
as §2

Data set [5] in a line: AUC (0 to last) in Sprague-Dawley rat at 10 mg/kg, po after 24 hrs by HPLC/MS/MS analysis. Type of data set: ADME, organism-based. The arrangement: time 0 - last, dose 10 mg/kg, route oral. Conditions: plasma. A digest of the protocol:
as §2

Data set [6] is described as follows: Cmax in Sprague-Dawley rat at 10 mg/kg, po after 24 hrs by HPLC/MS/MS assay. Type of data set: ADME, organism-based. The arrangement: dose 10 mg/kg, route oral. Conditions: in vivo. A digest of the protocol: as §2
Data set [7] has as its target T2, hERG (KCNH2) (Homo sapiens, UniProt Q12809). Nature of the data set: Inhibition of human ERG at 1 uM by patch clamp assay.
In data set [8] the target is Voltage-gated inwardly rectifying potassium channel KCNH2 (Homo sapiens, UniProt Q12809). Nature of the data set: Inhibition of human ERG by patch clamp assay.
Chain of Voltage-gated inwardly rectifying potassium channel KCNH2 (Q12809 whole entry): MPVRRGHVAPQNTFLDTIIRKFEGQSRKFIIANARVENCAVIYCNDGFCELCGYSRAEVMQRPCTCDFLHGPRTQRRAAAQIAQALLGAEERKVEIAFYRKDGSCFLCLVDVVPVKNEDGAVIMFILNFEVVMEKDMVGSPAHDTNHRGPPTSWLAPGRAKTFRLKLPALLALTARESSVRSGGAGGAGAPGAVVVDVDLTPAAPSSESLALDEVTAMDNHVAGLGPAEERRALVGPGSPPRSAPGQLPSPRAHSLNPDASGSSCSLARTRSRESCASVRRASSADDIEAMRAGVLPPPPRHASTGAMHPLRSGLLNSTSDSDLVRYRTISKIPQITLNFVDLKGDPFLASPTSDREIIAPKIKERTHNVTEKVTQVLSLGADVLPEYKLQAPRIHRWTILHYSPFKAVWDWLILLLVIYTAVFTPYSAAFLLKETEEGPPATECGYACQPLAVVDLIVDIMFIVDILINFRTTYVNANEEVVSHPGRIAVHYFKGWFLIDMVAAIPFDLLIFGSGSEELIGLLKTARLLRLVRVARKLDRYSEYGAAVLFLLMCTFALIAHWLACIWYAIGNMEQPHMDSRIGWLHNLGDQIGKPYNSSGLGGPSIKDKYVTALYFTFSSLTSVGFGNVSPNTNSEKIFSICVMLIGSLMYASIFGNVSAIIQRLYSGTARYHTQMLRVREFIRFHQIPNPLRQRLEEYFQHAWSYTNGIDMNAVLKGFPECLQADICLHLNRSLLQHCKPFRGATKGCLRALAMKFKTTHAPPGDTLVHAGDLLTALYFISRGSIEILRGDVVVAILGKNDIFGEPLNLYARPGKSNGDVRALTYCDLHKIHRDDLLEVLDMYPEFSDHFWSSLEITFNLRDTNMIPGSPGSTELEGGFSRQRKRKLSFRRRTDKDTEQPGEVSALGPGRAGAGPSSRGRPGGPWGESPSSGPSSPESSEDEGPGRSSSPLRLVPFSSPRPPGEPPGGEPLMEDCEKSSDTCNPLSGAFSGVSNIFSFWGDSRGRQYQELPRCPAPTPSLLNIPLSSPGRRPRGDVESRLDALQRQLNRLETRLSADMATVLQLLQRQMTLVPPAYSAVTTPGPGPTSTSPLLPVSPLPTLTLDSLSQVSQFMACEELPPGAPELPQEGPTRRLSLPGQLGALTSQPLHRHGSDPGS
In data set [9] the target is T3, 5-hydroxytryptamine receptor 2C (Homo sapiens, UniProt P28335).
T3 sequence (P28335 whole entry): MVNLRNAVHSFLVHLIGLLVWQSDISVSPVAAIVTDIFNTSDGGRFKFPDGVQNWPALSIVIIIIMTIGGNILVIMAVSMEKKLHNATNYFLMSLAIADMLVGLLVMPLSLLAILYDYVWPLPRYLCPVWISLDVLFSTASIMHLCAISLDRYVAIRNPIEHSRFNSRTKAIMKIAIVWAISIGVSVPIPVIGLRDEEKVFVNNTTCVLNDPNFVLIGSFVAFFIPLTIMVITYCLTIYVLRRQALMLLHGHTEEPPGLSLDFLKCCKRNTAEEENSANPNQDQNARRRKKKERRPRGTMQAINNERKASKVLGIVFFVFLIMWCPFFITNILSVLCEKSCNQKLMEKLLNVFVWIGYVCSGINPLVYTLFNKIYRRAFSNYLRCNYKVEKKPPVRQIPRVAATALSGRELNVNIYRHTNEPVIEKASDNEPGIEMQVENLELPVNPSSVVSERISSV
Nature of the data set: Displacement of [125I]DOI from human recombinant 5HT2C receptor expressed in HEK293 cells by scintillation counting. The class given is cell-based. In short, it runs like this:
as §1

A short description of data set [10]: Volume of distribution at steady state in Sprague-Dawley rat at 2 mg/kg, iv after 24 hrs by HPLC/MS/MS analysis. The class given is ADME, organism-based. Also on record: dose 2 mg/kg, route intravenous. The settings on record: in vivo, read-out: Vdss. A digest of the protocol:
as §2

Data set [11] can be described thus: Bioavailability in Sprague-Dawley rat at 2 mg/kg, iv after 24 hrs by HPLC/MS/MS analysis. Type of data set: ADME, organism-based. Conditions: in vivo. A digest of the protocol: as §2
Data set [12] concerns the target T2, hERG (KCNH2). Nature of the data set: Inhibition of human ERG at 3 uM by patch clamp assay.
Data set [13] deals with T1, 5-hydroxytryptamine receptor 2A. The data set is described as follows: Inverse agonist activity at human 5HT2A receptor expressed in HEK293 cells assessed as inhibition of inositol phosphate accumulation. The class given is functional, cell-based.

Here are results for 20 molecules from ChEMBL document CHEMBL1155506 (J Med Chem, 2010).

SMILES strings stand for the structures.

T2 sequence (Q12809 whole entry): as the sequence (Q12809 whole entry) above
T1 sequence (P28223 whole entry): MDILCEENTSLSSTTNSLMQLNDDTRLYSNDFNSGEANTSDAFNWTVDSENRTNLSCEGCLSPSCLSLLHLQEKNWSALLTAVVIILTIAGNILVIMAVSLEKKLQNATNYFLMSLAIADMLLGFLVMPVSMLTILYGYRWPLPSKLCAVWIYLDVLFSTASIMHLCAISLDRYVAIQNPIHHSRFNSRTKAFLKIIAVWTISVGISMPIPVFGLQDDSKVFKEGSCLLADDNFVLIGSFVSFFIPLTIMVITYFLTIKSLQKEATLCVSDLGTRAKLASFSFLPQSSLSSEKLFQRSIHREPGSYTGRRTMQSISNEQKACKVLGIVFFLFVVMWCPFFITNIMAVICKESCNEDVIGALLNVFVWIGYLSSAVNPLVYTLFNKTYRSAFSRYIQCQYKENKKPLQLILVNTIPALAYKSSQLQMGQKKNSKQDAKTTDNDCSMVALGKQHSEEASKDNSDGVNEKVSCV

For the molecule `Cn1nccc1-c1cc(NC(=O)c2ccc(F)cc2F)ccc1OCCN1CCOCC1`, the IC50 in data set [1] was determined as 27 nM; in data set [8], 4100 nM. Further, the Ki in data set [2] is 8.6 nM; in [9] it was more than 10000 nM. In data set [3], the clearance was 233 mL/min/kg. Besides, the half-life in [4] was 1.5 h. The exposure AUC(0-t) at 24 h in [5] turned out to be 171 ng·h/mL. The molecule further displayed a Cmax in data set [6] of 56 ng/mL. Also, testing at 1 µM against hERG (KCNH2) [7] gave an inhibition of 16%. Further, in data set [10], the Vd was 11.7 L/kg. The molecule also yielded a bioavailability in data set [11] of 22%.

Consider `Cn1nccc1-c1cc(NC(=O)c2ccc(F)c(F)c2)ccc1OCCN1CCOCC1`, for which, on hERG (KCNH2) [12], the inhibition at 3 µM was 56%. In addition, the IC50 in [1] was 29 nM. For the same molecule, the inhibitory constant (Ki) in data set [2] is 4.1 nM; in data set [9], more than 10000 nM.

At hERG (KCNH2) [12], `CC(=O)N1CCN(CCOc2ccc(NC(=O)c3cccc(C(F)(F)F)c3)cc2-c2ccnn2C)CC1` gave an inhibition at 3 µM of 75%. Also, the half-maximal inhibitory concentration (IC50) in [1] amounted to 145 nM. The Ki is 4.3 nM in data set [2] and 5610 nM in data set [9].

On hERG (KCNH2) [12], `COc1cccc(C(=O)Nc2ccc(OCCN)c(-c3ccnn3C)c2)c1` had an inhibition at 3 µM of 22%. Moreover, the concentration for half-maximal inhibition (IC50) in data set [1] came to 6.9 nM. Further, the figures for the Ki in data set [2] and in data set [9] were 2.2 nM and 2350 nM, respectively.

Molecule `Cn1nccc1-c1cc(NC(=O)c2cccc(C(F)(F)F)c2)ccc1OCCN1CCC(F)(F)C1` gave an inhibition at 3 µM against hERG (KCNH2) [12] of 50%. Also, the IC50 in data set [1] came out at 189 nM. Also, the Ki in data set [2] amounted to 12 nM; in data set [9], 9250 nM.

With `Cn1nccc1-c1cc(NC(=O)c2ccc(C(F)(F)F)cc2)ccc1OCCN1CCOCC1`, the 50% inhibitory concentration (IC50) in [1] was 61 nM. Moreover, the figures for the Ki in [2] and in data set [9] were 2.4 nM and 5900 nM, respectively. The molecule further yielded an inhibition at 1 µM at hERG (KCNH2) [7] of 33%.

Regarding `Cn1ncc(Cl)c1-c1cc(NC(=O)c2cccc(F)c2)ccc1OCCN1CCOCC1`, testing at 3 µM against hERG (KCNH2) [12] gave an inhibition of 46%. Besides, the concentration for half-maximal inhibition (IC50) in [1] stood at 22 nM. Besides, the values for the Ki in [2] and in data set [9] were 0.6 nM and 3380 nM, respectively.

Take `Cn1nccc1-c1cc(NC(=O)c2ccc(C(F)(F)F)cc2)ccc1OCCN1CCCC1`: the IC50 in data set [1] is 2 nM. Also, the Ki was 1.9 nM in data set [2] and 225 nM in [9]. For the same molecule, the clearance in data set [3] was 18.3 mL/min/kg. For the same molecule, the half-life in data set [4] is 2.8 h. For the same molecule, the AUC(0-t) at 24 h in data set [5] turned out to be 3830 ng·h/mL. In [6], this molecule showed a Cmax of 453 ng/mL. Testing at 1 µM against hERG (KCNH2) [7] gave an inhibition of 66%. Also, in [10], the Vd came to 5.4 L/kg. The bioavailability in [11] amounted to 43%.

On hERG (KCNH2) [12], `COc1cccc(C(=O)Nc2ccc(OCCN3CCN(S(C)(=O)=O)CC3)c(-c3ccnn3C)c2)c1` yielded an inhibition at 3 µM of 23%. The figures for the Ki in data set [2] and in [9] were 28 nM and more than 10000 nM, respectively.

In turn, `COc1cccc(C(=O)Nc2ccc(OCCNCCO)c(-c3ccnn3C)c2)c1` had an inhibition at 3 µM against hERG (KCNH2) [12] of 36%. Besides, the half-inhibitory concentration (IC50) in data set [1] was found to be 5.8 nM. The results for the inhibition constant Ki in data set [2] and in [9] were 1.8 nM and 5870 nM, respectively.

`Cn1ncc(Cl)c1-c1cc(NC(=O)c2cccc(C(F)(F)F)c2)ccc1OCCN1CCNC(=O)C1` showed an inhibition at 3 µM against hERG (KCNH2) [12] of 53%. Also, in data set [1], the IC50 was 127 nM. Moreover, the Ki is 5.3 nM in data set [2] and more than 10000 nM in [9].

As for `Cn1nccc1-c1cc(NC(=O)c2cccc(C(F)(F)F)c2)ccc1OCCN1CCOCC1`, in [1], the half-inhibitory concentration (IC50) was determined as 18 nM. Further, the Ki in data set [2] is 0.7 nM; in data set [9] it was more than 10000 nM. Moreover, in data set [3], the clearance is 160 mL/min/kg. The molecule further had a half-life in [4] of 1.8 h. The AUC(0-t) at 24 h in [5] was 288 ng·h/mL. The Cmax in data set [6] was 202 ng/mL. In addition, in data set [10], the Vd was 5.1 L/kg. In addition, the bioavailability in data set [11] is 27%.

On to `Cn1nccc1-c1cc(NC(=O)c2cccc(C(F)(F)F)c2)ccc1OCCN1CCCC1`, for which the results for the IC50 in data set [1] and in [13] were 3.2 nM and 23 nM, respectively. The Ki in [2] worked out at 0.6 nM; in data set [9], 1140 nM. Also, on hERG (KCNH2) [7], the inhibition at 1 µM stood at 80%.

In the case of `CC(=O)N1CCN(CCOc2ccc(NC(=O)c3cccc(F)c3)cc2-c2ccnn2C)CC1`, the IC50 in data set [1] was determined as 40 nM. The Ki in data set [2] is 15 nM; in data set [9] it was more than 10000 nM.

In the case of `COc1cccc(C(=O)Nc2ccc(OCCN3CCN(C(N)=O)CC3)c(-c3ccnn3C)c2)c1`, at 3 µM the inhibition against hERG (KCNH2) [12] was 17%. Moreover, the IC50 in [1] came out at 57 nM. Further, the inhibition constant (Ki) in [2] was 5.1 nM; in data set [9], 5890 nM.

`Cn1nccc1-c1cc(NC(=O)c2cccc(F)c2)ccc1OCCN1CCOCC1` registered an inhibition at 3 µM against hERG (KCNH2) [12] of 43%. Besides, the IC50 in [1] came out at 86 nM. In addition, the Ki was 5.1 nM in [2] and more than 10000 nM in data set [9].

In the case of `CC(=O)N1CCN(CCOc2ccc(NC(=O)c3cccc(F)c3)cc2-c2c(Cl)cnn2C)CC1`, the inhibition at 3 µM at hERG (KCNH2) [12] was 43%. In data set [1], the IC50 worked out at 70 nM. For the same molecule, the Ki in data set [2] was determined as 2.2 nM; in data set [9], 8600 nM.

Take `Cn1nccc1-c1cc(NC(=O)c2ccc(F)cc2)ccc1OCCN1CCOCC1`: the IC50 in data set [1] turned out to be 100 nM. The Ki in data set [2] is 18 nM; in [9], more than 10000 nM.

On to `COc1cccc(C(=O)Nc2ccc(OCCN3CCN(C(C)=O)CC3)c(-c3ccnn3C)c2)c1`, for which testing at 3 µM against hERG (KCNH2) [12] gave an inhibition of 24%. In addition, in data set [1], the IC50 amounted to 77 nM. Besides, the Ki was 4.5 nM in data set [2] and more than 10000 nM in data set [9].

Consider `Cn1nccc1-c1cc(NC(=O)c2cccc(C(F)(F)F)c2)ccc1OCCN1CCNC(=O)C1`, for which the figures for the Ki in data set [2] and in data set [9] were 287 nM and more than 10000 nM, respectively.
